Data from ChEMBL document CHEMBL4665899, “Exploring the Chemical Space of Benzothiazole-Based DNA Gyrase B Inhibitors” (ACS Med Chem Lett, 2020).
Values after ≈ are worked out from the molar mass of the structure shown.

Experiments:
[1] = target: Topoisomerase IV (Staphylococcus aureus, UniProt P0C1S7+P0C1U9); assay: Inhibition of Staphylococcus aureus DNA topoisomerase 4 using supercoiled pNO1 plasmid DNA as substrate incubated for 30 mins by fluorescence assay; assay type: protein-complex assay
Chain of Topoisomerase IV (P0C1U9 whole entry): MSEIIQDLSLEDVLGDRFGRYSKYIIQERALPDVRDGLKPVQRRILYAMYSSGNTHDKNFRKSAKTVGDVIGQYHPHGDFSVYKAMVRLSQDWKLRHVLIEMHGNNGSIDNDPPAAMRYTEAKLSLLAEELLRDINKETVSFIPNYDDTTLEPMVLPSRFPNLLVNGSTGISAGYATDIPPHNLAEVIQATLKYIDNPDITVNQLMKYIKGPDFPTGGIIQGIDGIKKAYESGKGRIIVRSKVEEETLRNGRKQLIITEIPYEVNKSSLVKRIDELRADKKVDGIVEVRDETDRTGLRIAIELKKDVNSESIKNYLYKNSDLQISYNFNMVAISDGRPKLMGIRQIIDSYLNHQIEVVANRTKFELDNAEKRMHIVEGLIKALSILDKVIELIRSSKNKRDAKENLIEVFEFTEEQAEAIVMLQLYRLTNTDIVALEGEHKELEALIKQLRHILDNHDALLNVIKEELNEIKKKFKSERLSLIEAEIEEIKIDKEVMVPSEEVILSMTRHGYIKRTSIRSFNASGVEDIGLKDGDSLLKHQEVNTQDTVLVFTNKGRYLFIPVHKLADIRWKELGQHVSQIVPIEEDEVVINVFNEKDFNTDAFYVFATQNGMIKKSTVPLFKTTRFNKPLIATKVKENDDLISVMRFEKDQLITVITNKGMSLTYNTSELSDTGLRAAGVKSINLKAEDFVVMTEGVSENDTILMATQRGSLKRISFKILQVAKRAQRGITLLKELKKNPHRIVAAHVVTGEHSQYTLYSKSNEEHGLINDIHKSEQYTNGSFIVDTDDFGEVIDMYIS
Chain of Topoisomerase IV (P0C1S7 whole entry): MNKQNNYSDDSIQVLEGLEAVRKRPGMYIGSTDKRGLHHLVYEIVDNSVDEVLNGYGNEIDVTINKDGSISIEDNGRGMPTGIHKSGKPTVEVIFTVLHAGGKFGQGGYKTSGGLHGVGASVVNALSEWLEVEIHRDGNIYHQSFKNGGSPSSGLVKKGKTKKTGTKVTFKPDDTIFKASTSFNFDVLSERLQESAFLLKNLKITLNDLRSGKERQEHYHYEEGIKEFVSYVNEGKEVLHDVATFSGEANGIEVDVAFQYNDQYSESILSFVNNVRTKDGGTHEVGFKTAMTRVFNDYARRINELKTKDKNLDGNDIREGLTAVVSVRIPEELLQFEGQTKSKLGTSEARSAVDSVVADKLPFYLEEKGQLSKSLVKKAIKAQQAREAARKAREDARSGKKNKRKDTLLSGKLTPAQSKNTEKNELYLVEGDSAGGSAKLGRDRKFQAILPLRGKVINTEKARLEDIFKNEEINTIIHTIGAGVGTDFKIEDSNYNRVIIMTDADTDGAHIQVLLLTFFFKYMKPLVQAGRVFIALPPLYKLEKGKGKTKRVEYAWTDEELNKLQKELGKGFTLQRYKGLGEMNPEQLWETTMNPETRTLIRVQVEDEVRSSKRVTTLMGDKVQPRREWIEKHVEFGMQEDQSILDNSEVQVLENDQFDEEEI

[2] = test system: Escherichia coli; assay: Inhibition of Escherichia coli DNA topoisomerase 4 assessed as enzyme residual activity at 10 uM using supercoiled pNO1 plasmid DNA as substrate incubated for 30 mins by fluorescence assay relative to control
[3] = test system: Staphylococcus aureus; assay: Antibacterial activity against Staphylococcus aureus ATCC 29213 assessed as minimum inhibitory concentration required for >=90% inhibition of bacterial growth measured after 24 hrs by broth microdilution method; assay type: functional
In short: (§1)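 Strains were grown from cation-adjusted Mueller-Hinton agar slants into cation-adjusted MH broth at 37°C for 16-20 h at 100 rpm. Broth microdilution followed CLSI guidelines, with a final inoculum of 5×10^5 CFU/mL mixed 1:1 with compound in MH broth and incubated for 24 h at 37°C. Growth was read as A620 and expressed as percentage inhibition relative to untreated controls. Each plate included a ciprofloxacin positive control.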

[4] = test system: Escherichia coli; assay: Antibacterial activity against efflux pump defective Escherichia coli JW5503 harbouring tolC mutant assessed as minimum inhibitory concentration required for >=90% inhibition of bacterial growth measured after 24 hrs by broth microdilution method; assay type: functional
[5] = test system: Escherichia coli; assay: Antibacterial activity against outer membrane impaired Escherichia coli JD17464 harboring lpxC mutant assessed as minimum inhibitory concentration required for >=90% inhibition of bacterial growth measured after 24 hrs by broth microdilution method; assay type: functional
[6] = test system: Enterococcus faecalis; assay: Antibacterial activity against Enterococcus faecalis ATCC 29212 assessed as minimum inhibitory concentration required for >=90% inhibition of bacterial growth after 24 hrs by broth microdilution method; assay type: functional; in short: as §1
[7] = target: Topoisomerase IV (Staphylococcus aureus) (UniProt P0C1U9+P0C1S7); assay: Inhibition of Staphylococcus aureus DNA topoisomerase 4 assessed as enzyme residual activity at 10 uM using supercoiled pNO1 plasmid DNA as substrate incubated for 30 mins by fluorescence assay relative to control; assay type: protein-complex assay
[8] = test system: Pseudomonas aeruginosa; assay: Antibacterial activity against Pseudomonas aeruginosa ATCC 27853 assessed as minimum inhibitory concentration required for >=90% inhibition of bacterial growth measured after 24 hrs by broth microdilution method; assay type: functional; in short: as §1
[9] = target: DNA gyrase (Escherichia coli, UniProt P0AES4+P0AES6); assay: Inhibition of Escherichia coli DNA gyrase using relaxed pNO1 plasmid DNA as substrate incubated for 30 mins by fluorescence assay; assay type: protein-complex assay
[10] = test system: Escherichia coli; assay: Antibacterial activity against Escherichia coli ATCC 25922 assessed as minimum inhibitory concentration required for >=90% inhibition of bacterial growth measured after 24 hrs by broth microdilution method; assay type: functional
In short: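 Cation-adjusted Mueller Hinton broth culture grown 16-20 h at 37°C with 100 rpm shaking. CLSI broth microdilution at a final inoculum of 5×10^5 CFU/mL, 8 concentrations from […], incubated 24 h at 37°C. A620 read and growth inhibition expressed as % of untreated controls. Ciprofloxacin positive control on every plate; n = 3.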

[11] = target: DNA gyrase (Staphylococcus aureus) (UniProt P0A0K8+P20831); assay: Inhibition of Staphylococcus aureus DNA gyrase assessed as enzyme residual activity at 10 uM using relaxed pNO1 plasmid DNA as substrate incubated for 30 mins by fluorescence assay relative to control; assay type: protein-complex assay
Chain of DNA gyrase (Staphylococcus aureus) (P0A0K8 2-644 limits assumed): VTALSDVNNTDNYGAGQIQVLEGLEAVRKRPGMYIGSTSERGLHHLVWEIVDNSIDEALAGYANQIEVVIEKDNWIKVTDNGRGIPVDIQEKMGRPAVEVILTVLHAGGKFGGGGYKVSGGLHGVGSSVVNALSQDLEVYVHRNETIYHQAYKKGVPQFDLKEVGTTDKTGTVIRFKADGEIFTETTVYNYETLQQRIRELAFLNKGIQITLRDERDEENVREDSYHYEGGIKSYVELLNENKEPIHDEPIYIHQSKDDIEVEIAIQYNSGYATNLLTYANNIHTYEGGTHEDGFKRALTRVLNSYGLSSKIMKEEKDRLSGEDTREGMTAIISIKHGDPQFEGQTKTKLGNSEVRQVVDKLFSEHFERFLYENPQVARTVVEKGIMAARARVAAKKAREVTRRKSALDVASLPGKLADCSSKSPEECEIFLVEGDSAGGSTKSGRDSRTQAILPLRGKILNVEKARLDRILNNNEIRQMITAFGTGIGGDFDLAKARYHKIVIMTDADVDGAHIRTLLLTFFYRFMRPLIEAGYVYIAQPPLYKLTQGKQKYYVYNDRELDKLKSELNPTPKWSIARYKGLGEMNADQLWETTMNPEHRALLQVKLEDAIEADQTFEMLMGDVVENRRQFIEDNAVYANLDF
Chain of DNA gyrase (Staphylococcus aureus) (P20831 whole entry partner): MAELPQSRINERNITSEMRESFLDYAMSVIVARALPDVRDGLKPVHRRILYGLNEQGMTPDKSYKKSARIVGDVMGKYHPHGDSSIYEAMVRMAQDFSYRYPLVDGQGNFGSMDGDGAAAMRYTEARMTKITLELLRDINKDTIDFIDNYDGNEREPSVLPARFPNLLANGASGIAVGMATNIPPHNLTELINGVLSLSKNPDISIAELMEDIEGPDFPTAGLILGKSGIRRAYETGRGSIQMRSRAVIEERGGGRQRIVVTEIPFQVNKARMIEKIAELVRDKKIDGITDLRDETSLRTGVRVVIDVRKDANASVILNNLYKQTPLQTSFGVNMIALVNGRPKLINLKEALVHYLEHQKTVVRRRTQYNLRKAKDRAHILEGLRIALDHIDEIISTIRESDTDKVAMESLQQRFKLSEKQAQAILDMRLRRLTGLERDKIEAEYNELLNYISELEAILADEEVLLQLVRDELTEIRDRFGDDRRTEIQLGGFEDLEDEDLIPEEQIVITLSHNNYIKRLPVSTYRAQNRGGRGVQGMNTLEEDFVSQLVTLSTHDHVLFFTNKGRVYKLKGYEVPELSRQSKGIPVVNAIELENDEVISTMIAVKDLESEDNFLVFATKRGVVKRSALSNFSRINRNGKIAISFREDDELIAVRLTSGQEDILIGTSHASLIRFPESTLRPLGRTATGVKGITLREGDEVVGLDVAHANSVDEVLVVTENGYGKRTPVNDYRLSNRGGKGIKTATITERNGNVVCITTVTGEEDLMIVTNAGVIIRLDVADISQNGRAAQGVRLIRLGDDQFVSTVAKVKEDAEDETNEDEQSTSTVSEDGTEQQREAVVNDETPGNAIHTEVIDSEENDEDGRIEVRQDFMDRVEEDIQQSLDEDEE

[12] = Inhibition of Escherichia coli DNA topoisomerase 4 using supercoiled pNO1 plasmid DNA as substrate incubated for 30 mins by fluorescence assay
[13] = target: DNA gyrase (Staphylococcus aureus, UniProt P0A0K8+P20831); assay: Inhibition of Staphylococcus aureus DNA gyrase using relaxed pNO1 plasmid DNA as substrate incubated for 30 mins by fluorescence assay; assay type: protein-complex assay
Chain of DNA gyrase (Staphylococcus aureus, UniProt P0A0K8+P20831) (P0A0K8 whole entry): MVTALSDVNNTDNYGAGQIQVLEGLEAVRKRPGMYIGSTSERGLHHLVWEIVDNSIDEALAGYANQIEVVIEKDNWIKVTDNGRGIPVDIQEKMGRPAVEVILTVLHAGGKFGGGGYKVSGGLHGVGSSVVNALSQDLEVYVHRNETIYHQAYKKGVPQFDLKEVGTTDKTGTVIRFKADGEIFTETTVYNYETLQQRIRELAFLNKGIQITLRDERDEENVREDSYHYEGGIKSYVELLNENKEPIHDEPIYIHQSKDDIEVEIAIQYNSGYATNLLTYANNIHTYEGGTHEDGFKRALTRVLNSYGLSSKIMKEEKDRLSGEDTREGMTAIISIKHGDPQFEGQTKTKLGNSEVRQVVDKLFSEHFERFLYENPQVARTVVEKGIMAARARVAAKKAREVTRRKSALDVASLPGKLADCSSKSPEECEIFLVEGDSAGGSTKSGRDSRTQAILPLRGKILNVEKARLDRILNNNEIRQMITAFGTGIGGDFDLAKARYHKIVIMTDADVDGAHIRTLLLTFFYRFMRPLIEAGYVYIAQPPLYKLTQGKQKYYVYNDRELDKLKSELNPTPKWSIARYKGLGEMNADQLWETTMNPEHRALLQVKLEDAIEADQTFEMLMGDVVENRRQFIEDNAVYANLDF
Chain of DNA gyrase (Staphylococcus aureus, UniProt P0A0K8+P20831) (P20831 whole entry): as the sequence (P20831 whole entry partner) above

SMILES	IC50 [1] [µM]	Activity [2] [%]	MIC [3] [µM]	MIC [4] [µM]	MIC [5] [µM]	MIC [6] [µM]	Activity [7] [%]	MIC [8] [µM]	IC50 [9] [µM]	MIC [10] [µM]	Activity [11] [%]	IC50 [12] [µM]	IC50 [13] [µM]
O=C(O)C(=O)Nc1ccc2nc(NC(=O)c3cc(Br)c(Br)[nH]3)sc2c1	10	–	–	–	–	–	–	–	–	–	–	–	–
CCOC(=O)C(=O)Nc1nc2ccc(NC(=O)c3[nH]c(C)c(Cl)c3Cl)cc2s1	–	100	> 50	> 50	> 50	> 50	100	> 50	0.29	> 50	69	–	–
Cc1[nH]c(C(=O)Nc2nc3ccc(NC(=O)C(=O)O)cc3s2)c(Cl)c1Cl	0.29	–	> 50	–	> 50	> 50	–	> 50	–	–	–	0.075	–
Cc1[nH]c(C(=O)Nc2nc3ccc(NC(=O)CNC(=O)OC(C)(C)C)cc3s2)c(Cl)c1Cl	–	60	> 50	0.78 (≈ 0.389 µg/mL)	> 50	3.13 (≈ 1.56 µg/mL)	100	> 50	0.029	> 50	–	–	0.26
Cc1[nH]c(C(=O)Nc2nc3ccc(N)cc3s2)c(Cl)c1Cl	–	100	–	–	–	–	100	–	16	–	60	–	–
COC(=O)CC(=O)Nc1ccc2nc(NC(=O)c3cc(Br)c(Br)[nH]3)[nH]c2c1	–	100	> 50	> 50	> 50	> 50	100	> 50	7	> 50	100	–	–
Cc1[nH]c(C(=O)Nc2nc3ccc(NC(=O)CN)cc3s2)c(Cl)c1Cl	–	100	25 (≈ 9.96 µg/mL)	3.13 (≈ 1.25 µg/mL)	> 50	6.25 (≈ 2.49 µg/mL)	100	> 50	0.28	> 50	–	–	0.38
O=C(O)c1cn(C2CC2)c2cc(N3CCNCC3)c(F)cc2c1=O [CIPROFLOXACIN]	–	–	–	–	–	–	–	–	–	0.05 (≈ 0.0166 µg/mL)	–	–	–
CC(=O)Nc1ccc2nc(NC(=O)c3[nH]c(C)c(Cl)c3Cl)sc2c1	1.6	–	> 50	0.78 (≈ 0.299 µg/mL)	> 50	3.13 (≈ 1.2 µg/mL)	–	> 50	0.0095	> 50	–	4.6	0.4
O=C(O)CC(=O)Nc1ccc2nc(NC(=O)c3cc(Br)c(Br)[nH]3)[nH]c2c1	–	100	> 50	> 50	> 50	> 50	100	> 50	1.5	> 50	100	–	–
CC(=O)Nc1nc2ccc(NC(=O)c3[nH]c(C)c(Cl)c3Cl)cc2s1	–	100	> 50	> 50	> 50	> 50	100	> 50	0.066	> 50	–	–	35.4
Cc1[nH]c(C(=O)Nc2ccc3nc(NC(=O)C(=O)O)sc3c2)c(Cl)c1Cl	0.91	–	> 50	–	> 50	> 50	–	> 50	0.029	–	–	6.4	0.25
Cc1[nH]c(C(=O)Nc2nc3ccc(NC(N)=O)cc3s2)c(Cl)c1Cl	5.8	–	> 50	1.56 (≈ 0.599 µg/mL)	> 50	> 50	–	> 50	0.026	> 50	–	5.2	1.3
Cc1[nH]c(C(=O)Nc2nc3ccc(NC(=O)c4ccncc4)cc3s2)c(Cl)c1Cl	–	100	> 50	> 50	> 50	> 50	100	> 50	2.5	> 50	100	–	–
Cc1[nH]c(C(=O)Nc2nc3ccc(NC(=O)CCN)cc3s2)c(Cl)c1Cl	0.29	–	> 50	12.5 (≈ 5.15 µg/mL)	> 50	12.5 (≈ 5.15 µg/mL)	–	> 50	0.11	> 50	–	10	1.5
Cc1[nH]c(C(=O)Nc2nc3ccc(NC(=O)CCNC(=O)OC(C)(C)C)cc3s2)c(Cl)c1Cl	–	100	> 50	> 50	> 50	> 50	100	> 50	0.11	> 50	–	–	0.78
COC(=O)CC(=O)Nc1nc2ccc(NC(=O)c3[nH]c(C)c(Cl)c3Cl)cc2s1	–	100	> 50	1.56 (≈ 0.688 µg/mL)	> 50	> 50	48	> 50	0.2	> 50	59	–	–
CCOC(=O)C(=O)Nc1ccc2nc(NC(=O)c3[nH]c(C)c(Cl)c3Cl)sc2c1	–	100	> 50	50 (≈ 22.1 µg/mL)	> 50	> 50	100	> 50	0.048	> 50	100	–	–
CCOC(=O)C(=O)Nc1ccc2nc(NC(=O)c3cc(Br)c(Br)[nH]3)[nH]c2c1	–	100	> 50	> 50	> 50	> 50	100	> 50	4	> 50	100	–	–
O=C(O)C(=O)Nc1ccc2nc(NC(=O)c3cc(Br)c(Br)[nH]3)[nH]c2c1	31	–	> 50	–	> 50	> 50	–	> 50	0.6	–	–	12	80
